Data set [1] can be described thus: AUC (0 to t) in Sprague-Dawley rat assessed as JBP485 level at 12 mg/kg equiv of JBP485 administered orally by UPLC-MS/MS analysis. Conditions: in vivo, po. The data set is classed as ADME, organism-based. In short, it runs like this:
(§1)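 Male SD rats, 200-250 g, fasted 12 h with water, n=6. Oral dose of 12 mg/kg as JBP485 equivalent; dose-effect arms at 12 and 100 mg/kg. JBP485 given iv at 6 mg/kg as the reference. Jugular blood taken at 0.083-10 h. Plasma JBP485 by UPLC-MS/MS. Absolute F = (AUCpo×Div)/(AUCiv×Dpo)×100%, using AUC0-t.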

A short description of data set [2]: Half life in Sprague-Dawley rat liver homogenates at 5 mM by HPLC analysis. In kind it is ADME, tissue-based. In short, it runs like this:
(§2)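 Jejunum and liver homogenates from male SD rats in pH 7.4 PBS, adjusted to 200 µg/mL protein, and rat plasma. Each incubated with compound at 5 mM at 37 °C.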

The nature of data set [3]: Oral bioavailability in Sprague-Dawley rat assessed as JBP485 level at 12 mg/kg equiv of JBP485 by UPLC-MS/MS analysis. As to conditions: in vivo. The data set is classed as ADME, organism-based. In short, it runs like this:
as §1

The nature of data set [4]: Half life in pH 4.5 acetate buffer at 5 mM by HPLC analysis. The data set is classed as physicochemical. In short, it runs like this:
(§3)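 Compound at 5 mM in 0.1 M HCl, pH 4.5 acetate buffer, pH 5.8/6.8/7.2 phosphate buffers, SGF (pH 1.2) and SIF (pH 6.8), prepared per Chinese Pharmacopoeia. Samples taken at 0-20 h and analyzed by HPLC-UV. k = 2.303×slope of log C versus time; t1/2 = 0.693/k.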

Data set [5] is described as follows: Ratio of half-life in pH 7.2 phosphate buffer to half-life in Sprague-Dawley rat plasma. In kind it is ADME.
A short description of data set [6]: Ratio of half-life in pH 7.2 phosphate buffer to half-life in Sprague-Dawley rat liver homogenates. In kind it is ADME, tissue-based. Conditions: tissue homogenate.
A short description of data set [7]: Ratio of half-life in pH 7.2 phosphate buffer to half-life in Sprague-Dawley rat intestinal homogenates. In kind it is ADME, tissue-based. Conditions: tissue homogenate.
Data set [8] can be described thus: Half life in Sprague-Dawley rat intestinal homogenates at 5 mM by HPLC analysis. The data set is classed as ADME, tissue-based, Intestine. In short, it runs like this: as §2
Data set [9] in a line: Half life in Sprague-Dawley rat plasma at 5 mM by HPLC analysis. In kind it is ADME, cell-free. In short, it runs like this:
as §2

Data set [10] is described as follows: Cmax in Sprague-Dawley rat assessed as JBP485 level at 12 mg/kg equiv of JBP485 administered orally by UPLC-MS/MS analysis. As to conditions: in vivo, po. The data set is classed as ADME, organism-based. Also on record: dose 12 mg/kg, route oral. In short, it runs like this:
as §1

Data set [11] is described as follows: Half life in pH 7.2 phosphate buffer at 5 mM by HPLC analysis. The data set is classed as physicochemical. Summed up:
as §3

Data set [12] is described as follows: Half life in pH 6.8 phosphate buffer at 5 mM by HPLC analysis. In kind it is physicochemical. In short, it runs like this: as §3
A short description of data set [13]: Half life in pH 5.8 phosphate buffer at 5 mM by HPLC analysis. The data set is classed as physicochemical. Summed up:
as §3

The nature of data set [14]: Terminal half-life in Sprague-Dawley rat assessed as JBP485 level at 12 mg/kg equiv of JBP485 administered orally by UPLC-MS/MS analysis. In kind it is ADME, organism-based. Conditions: in vivo, po. In short, it runs like this: (§4)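 Fasted male SD rats (200–250 g), oral 12 mg/kg (prodrugs calculated as JBP485). Jugular blood 0.083–10 h, centrifuged, plasma JBP485 by UPLC-MS/MS; n=6.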

Data set [15] in a line: Half life in 0.1 M HCl at 5 mM by HPLC analysis. In kind it is physicochemical. In short, it runs like this:
as §3

Data set [16] in a line: Half life in pH 6.8 simulated intestinal fluid at 5 mM by HPLC analysis. The data set is classed as ADME. In short, it runs like this: as §3
Data set [17] can be described thus: Half life in pH 1.2 simulated gastric fluid at 5 mM by HPLC analysis. In kind it is ADME. Summed up: as §3
A short description of data set [18]: Tmax in Sprague-Dawley rat assessed as JBP485 level at 12 mg/kg equiv of JBP485 administered orally by UPLC-MS/MS analysis. The data set is classed as ADME, organism-based. Conditions: in vivo, po. In short, it runs like this: as §4
The nature of data set [19]: Apparent permeability across human Caco2 cells at 0.5 mM measured after 5 to 60 mins by UPLC-MS/MS analysis. In kind it is ADME, cell-based. As to conditions: caco-2, 500 µM. In short, it runs like this:
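Caco-2 cells grown on 0.4 µm transwell inserts; monolayers used only with TEER >300 Ω/cm². Compound at 0.5 mM in apical pH 6.0 HBSS, basolateral pH 7.4 HBSS, 37 °C. Basolateral samples taken at 5, 15, 30, 45 and 60 min. Quantified by UPLC-MS/MS; Papp from steady-state flux, area and initial donor concentration. Three repeats.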
On the technique in general: Passage across Caco-2 layers is used to estimate intestinal permeability.

Substrate in data set [20]: [H][C@@]12C[C@@H](O)CN1C(=O)[C@H](COC(=O)[C@@H](N)C(C)C)NC2=O
Briefly: (§5) Substrate activity at PEPT1 in human Caco2 cells assessed as Km measured after 10 mins by Eadie-Hofstee plot analysis. The data set is classed as ADME, cell-based. In short, it runs like this: (§6)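 Caco-2 uptake at 0.2–5 mM compound for 10 min at 37 °C, cells washed ice-cold and lysed, drug quantified by UPLC-MS/MS and normalised to protein. Km from Eadie–Hofstee plot; n=3.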

Substrate in data set [21]: O=C1N[C@@H](CO)C(=O)N2C[C@H](O)C[C@@H]12
The description is as §5. In kind it is ADME, cell-based. In short, it runs like this:
as §6

Substrate in data set [22]: O=C(O)[C@H](CO)NC(=O)[C@@H]1C[C@@H](O)CN1
The description is as §5. The data set is classed as ADME, cell-based. Summed up:
as §6

As a reminder, the half-life is the time in which the quantity being followed falls by half. The Cmax is the peak of the concentration-time curve. One may read the Tmax as the time from dosing to the highest level. For the molecule `N[C@@H](Cc1ccccc1)C(=O)OC[C@@H]1NC(=O)[C@@H]2C[C@@H](O)CN2C1=O`, in [1], the AUCt amounted to 33.9 nM/ml.hr. In addition, the half-life at 5000 µM is 0.16 h in data set [2]; greater than 20 h in data set [4]; less than 0.083 h in data set [8]; 0.29 h in data set [9]; 2.3 h in data set [11]; 2.6 h in [12]. Besides, the half-life at 5000 µM in [13] is 8.2 h; in data set [15], greater than 20 h; in [16] it was 2.8 h; in data set [17], greater than 20 h. The F in data set [3] came to 8.7%. For the same molecule, the Ratio in data set [5], in data set [6] and in data set [7] was 3 to 35 throughout. In addition, the peak concentration (Cmax) in data set [10] is 10.7 µM. Moreover, in data set [14], the “beta t1/2” value amounted to 2.38 h. Moreover, the time of peak concentration (Tmax) in data set [18] amounted to 1 h.
Regarding `CC(C)C[C@H](N)C(=O)OC[C@@H]1NC(=O)[C@@H]2C[C@@H](O)CN2C1=O`, the AUCt in data set [1] turned out to be 28.75 nM/ml.hr. For the same molecule, the half-life at 5000 µM is 0.16 h in [2]; greater than 20 h in data set [4]; less than 0.083 h in [8]; 0.32 h in [9]; 1.9 h in data set [11]; 2.6 h in data set [12]. In addition, the half-life at 5000 µM in [13] was 14.7 h; in data set [15], greater than 20 h; in data set [16] it was 2.4 h; in data set [17], greater than 20 h. For the same molecule, the F in data set [3] turned out to be 7.4%. Besides, the Ratio in data set [5], in [6] and in data set [7] was 3 to 35 each time. In [10], the Cmax was found to be 8.95 µM. In addition, in data set [14], the “beta t1/2” value was found to be 2.23 h. Moreover, the time to peak (Tmax) in [18] came to 1.3 h.
Consider `CC(C)[C@H](N)C(=O)O[C@@H]1C[C@H]2C(=O)N[C@@H](CO)C(=O)N2C1`, for which, in [1], the AUCt is 139.78 nM/ml.hr. The half-life at 5000 µM in data set [2] is 2.1 h; in [4] it was greater than 20 h; in [8] it was 0.9 h; in data set [9] it was 6.1 h; in data set [11], 11.6 h; in data set [12], 11.4 h. The half-life at 5000 µM in data set [13] is greater than 20 h; in [15] it was greater than 20 h; in [16] it was 11.1 h; in [17] it was greater than 20 h. In addition, in data set [3], the F is listed as 36%. The Papp result in data set [19] is “Permeable”. Also, the Ratio in data set [5], in [6] and in data set [7] was 3 to 35 throughout. The Cmax in data set [10] was 98.3 µM. Besides, the “beta t1/2” value in [14] was 2.51 h. In addition, the Tmax in [18] came out at 0.41 h.
As for `CCC(C)[C@H](N)C(=O)OC[C@@H]1NC(=O)[C@@H]2C[C@@H](O)CN2C1=O` (some centres not stated), the AUCt in data set [1] turned out to be 122.65 nM/ml.hr. For the same molecule, the half-life at 5000 µM in data set [2] was 4.8 h; in data set [4], greater than 20 h; in data set [8], 0.8 h; in data set [9], 4 h; in data set [11], 9.6 h; in [12], 11.6 h. For the same molecule, the half-life at 5000 µM is greater than 20 h in [13], greater than 20 h in data set [15], 10.9 h in [16] and greater than 20 h in data set [17]. The F in data set [3] came to 31.6%. In [19], the Papp result is “Permeable”. The Ratio in [5], in data set [6] and in data set [7] was 3 to 35 each time. In addition, the highest concentration (Cmax) in data set [10] is 41.8 µM. Moreover, the “beta t1/2” value in [14] was found to be 0.9 h. In addition, in data set [18], the Tmax worked out at 0.9 h.

B1: Solute carrier family 15 member 1 (Homo sapiens) (protein)
chain: MGMSKSHSFFGYPLSIFFIVVNEFCERFSYYGMRAILILYFTNFISWDDNLSTAIYHTFVALCYLTPILGALIADSWLGKFKTIVSLSIVYTIGQAVTSVSSINDLTDHNHDGTPDSLPVHVVLSLIGLALIALGTGGIKPCVSAFGGDQFEEGQEKQRNRFFSIFYLAINAGSLLSTIITPMLRVQQCGIHSKQACYPLAFGVPAALMAVALIVFVLGSGMYKKFKPQGNIMGKVAKCIGFAIKNRFRHRSKAFPKREHWLDWAKEKYDERLISQIKMVTRVMFLYIPLPMFWALFDQQGSRWTLQATTMSGKIGALEIQPDQMQTVNAILIVIMVPIFDAVLYPLIAKCGFNFTSLKKMAVGMVLASMAFVVAAIVQVEIDKTLPVFPKGNEVQIKVLNIGNNTMNISLPGEMVTLGPMSQTNAFMTFDVNKLTRINISSPGSPVTAVTDDFKQGQRHTLLVWAPNHYQVVKDGLNQKPEKGENGIRFVNTFNELITITMSGKVYANISSYNASTYQFFPSGIKGFTISSTEIPPQCQPNFNTFYLEFGSAYTYIVQRKNDSCPEVKVFEDISANTVNMALQIPQYFLLTCGEVVFSVTGLEFSYSQAPSNMKSVLQAGWLLTVAVGNIIVLIVAGAGQFSKQWAEYILFAALLLVVCVIFAIMARFYTYINPAEIEAQFDEDEKKNRLEKSNPYFMSGANSQKQM
The term Km denotes the substrate concentration at which the rate is half of its maximum. With B1, the Km came out at 860 µM in [20], 2530 µM in [21] and 650 µM in data set [22].

The values are drawn from ChEMBL document CHEMBL4373712, “Bioactivatable Pseudotripeptidization of Cyclic Dipeptides To Increase the Affinity toward Oligopeptide Transporter 1 for Enhanced Oral Absorption: An Application to Cyclo(l-Hyp-l-Ser) (JBP485)” (J Med Chem, 2019).
